Active and inactive are the calls of the source. No cut-off for these calls is given here.

As usually defined, the IC50 is the concentration that gives 50% inhibition.

A short description of data set [1]: Binding affinity to 1 uM hybrid telomeric htg22 G-quadruplex DNA (unknown origin) at 1 uM after 1 min by fluorescence spectroscopic analysis. It counts as ADME. The procedure, abridged:
(§1)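 Fluorescence emission spectra of 1 µM compound mixed with 1 µM pre-annealed oligonucleotide (G-quadruplexes folded in 100 mM KCl by heating to 95 °C for 5 min, slow cooling), in Tris-HCl buffer.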

The nature of data set [2]: Binding affinity to 1 uM i-motif DNA (unknown origin) at 1 uM after 1 min by fluorescence spectroscopic analysis.
Data set [3] relates to BJ. The experiment in a line: Cytotoxicity against human BJ cells assessed as reduction in cell viability after 24 hrs by MTT assay. It counts as cell-based. In a few lines: (§2)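 Cells seeded at 5.0×10^3 per well, exposed to compound for 24 h; MTT (2.5 mg/mL) added for 4 h, formazan dissolved in DMSO, OD read at 570 nm. Triplicate; IC50 from curves of mean OD against concentration.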
On the technique in general: Formazan colour is commonly taken as a measure of viable cells.

For data set [4], the system named is A-375. As to the kind of experiment: Cytotoxicity against human A375 cells assessed as reduction in cell viability after 24 hrs by MTT assay. It counts as functional, cell-based. As to conditions: A-375, 24 h. In a few lines:
as §2

The nature of data set [5]: Cytotoxicity against mouse primary mesangial cells assessed as reduction in cell viability after 24 hrs by MTT assay. The class given is cell-based. In a few lines:
as §2

Data set [6] deals with Huh-7. The experiment in a line: Cytotoxicity against human Huh7 cells assessed as reduction in cell viability after 24 hrs by MTT assay. The class given is functional, cell-based. As to conditions: Huh-7, 24 h. In a few lines: as §2
Data set [7] has as its system HeLa. The experiment in a line: Cytotoxicity against human HeLa cells assessed as reduction in cell viability after 24 hrs by MTT assay. The class given is functional, cell-based. In a few lines: as §2
Data set [8] in a line: Binding affinity to 1 uM G-triplex DNA (unknown origin) at 1 uM after 1 min by fluorescence spectroscopic analysis.
The test system of data set [9] is SiHa. The experiment in a line: Cytotoxicity against human SiHa cells assessed as reduction in cell viability after 24 hrs by MTT assay. It counts as functional, cell-based. In a few lines: as §2
Data set [10] in a line: Binding affinity to 1 uM antiparallel HRAS G-quadruplex DNA (unknown origin) at 1 uM after 1 min by fluorescence spectroscopic analysis. The class given is ADME. The procedure, abridged:
as §1

The nature of data set [11]: Binding affinity to 1 uM c-MYC promoter G-quadruplex pu22 DNA (unknown origin) at 1 uM after 1 min by fluorescence spectroscopic analysis. The procedure, abridged:
as §1

Data set [12] concerns SiHa. The experiment in a line: Antitumor activity against human SiHa cells xenografted in nude BALB/c mouse assessed as tumor growth inhibition at 1 mg/kg, ip administered every other day for 24 days. The class given is functional, organism-based. The procedure, abridged: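 BALB/c nude mice (5 weeks old) given 1×10^7 SiHa cells subcutaneously in right flank; at ~50 mm3 tumor volume, randomized (10 per group) and dosed intraperitoneally every other day for 24 days; controls got equal-volume saline. Caliper volume as 1/2 × length × width2; tumors weighed at end; inhibition rate = (1 − mean treated tumor weight/mean control tumor weight) × 100%.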

In data set [13] the test system is Mus musculus. The experiment in a line: Toxicity in nude BALB/c mouse xenografted with human SiHa cells assessed as body weight reduction at 1 mg/kg, ip administered every other day for 24 days. It counts as organism-based. As to conditions: in vivo, 576 h. The procedure, abridged: (§3)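 BALB/c nude mice, 5 weeks old, implanted subcutaneously in right flank with 1×10^7 SiHa cells; at ~50 mm3 tumor, 10 per group dosed ip every other day for 24 days, saline control; body weight measured daily, viscera weighed at sacrifice; mean ± SEM, Student's t test versus saline.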
For orientation: In xenograft studies the graft and the host belong to different species.

In data set [14] the test system is Mus musculus. As to the kind of experiment: In vivo stabilization of c-Myc G-quadruplex DNA in human SiHa cells xenografted in nude BALB/c mouse assessed as decrease in c-Myc expression at 1 mg/kg, ip administered every other day for 24 days by immunohistochemistry. The class given is functional, organism-based.
Data set [15] deals with Mus musculus. The experiment in a line: Toxicity in nude BALB/c mouse xenografted with human SiHa cells assessed as viscera weight reduction at 1 mg/kg, ip administered every other day for 24 days. The class given is organism-based. As to conditions: in vivo, 576 h. The procedure, abridged: as §3

As for `CCn1c2ccccc2c2cc(-c3nc(-c4ccc(N5CCN(C)CC5)cc4)c(-c4ccc(F)cc4)[nH]3)ccc21`, the Activity result in data set [1] and in [10] was “Not Active” each time. Also, the result in data set [2] and in data set [8] was inactive. For the same compound, the IC50 in data set [3] worked out at 13.9 µM; in data set [4], 7.4 µM; in [5], 17.3 µM; in [6], 12.4 µM; in data set [7], 15.3 µM; in data set [9] it was 30.1 µM. For the same compound, the outcome in data set [11] was Active.

As for `CCn1c2ccccc2c2cc(-c3nc(-c4ccc(F)cc4)c(-c4ccc(F)cc4)n3-c3ccc(OC)cc3)ccc21`, the Activity result in data set [1] and in data set [10] was “Not Active” throughout. The IC50 in [3], in data set [4], in [5], in data set [6], in data set [7] and in [9] was greater than 80 µM each time. Besides, in data set [11], the outcome was inactive.

Regarding `CCn1c2ccccc2c2cc(-c3nc(-c4ccc(F)cc4)c(-c4ccc(F)cc4)[nH]3)ccc21`, the IC50 in [3], in data set [4], in [5], in [6], in data set [7] and in [9] was greater than 80 µM each time. Besides, the result in data set [11] was Active.

Take `CCn1c2ccccc2c2cc(-c3nc(-c4ccc(N5CCN(C)CC5)cc4)c(-c4ccc(N5CCN(C)CC5)cc4)[nH]3)ccc21`: the IC50 in data set [3] came to 2.8 µM; in data set [4] it was 2.3 µM; in data set [5], 3.1 µM; in data set [6], 2.7 µM; in [7], 2.5 µM; in data set [9], 2.3 µM.

Take `COc1cccc2c1C(=O)c1c(O)c3c(c(O)c1C2=O)C[C@@](O)(C(=O)CO)C[C@@H]3O[C@H]1C[C@H](N)[C@H](O)[C@H](C)O1` [DOXORUBICIN]: the TGI entry in [12] is “Active”. For the same compound, the Activity result in data set [13] and in data set [15] was “Toxic” each time. In addition, the result in data set [14] was Active.

These data come from ChEMBL document CHEMBL4033789, “Discovery of a New Four-Leaf Clover-Like Ligand as a Potent c-MYC Transcription Inhibitor Specifically Targeting the Promoter G-Quadruplex” (J Med Chem, 2018).
